Results as given in ChEMBL document CHEMBL4396972, “Glycyrrhizic acid derivatives as Dengue virus inhibitors” (Bioorg Med Chem Lett, 2019).
Active and inactive are the calls of the source. The calls are words filed in the database; no cut-off is given here.

Columns and labels:
[1] = system: dengue virus type 2; assay: Antiviral activity against DENV2 16681 infected in African green monkey Vero E6 cells assessed as reduction in virus induced cytopathic effect at 10 uM measured after 96 hrs by reverse phase contrast microscopy; assay type: functional, organism-based; details: Vero C1008
Method in brief: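 Vero E6 cells in supporting DMEM infected with DENV2 strain 16681 (MOI 0.01), then treated immediately with compound at 10 μM. After 96 h incubation, cytopathic effect photographed by reverse phase-contrast microscopy and scored semi-quantitatively (−, +, ++, +++) against infected controls.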

[2] = system: dengue virus type 2; assay: Antiviral activity against DENV2 16681 infected in African green monkey Vero E6 cells assessed as inhibitory rate of NS4B positive cells measured after 96 hrs incubation by DAPI staining based immunofluorescence method; assay type: functional, organism-based; details: for IC50: Dengue virus, 16681, Vero C1008, 96 h; for inhibition: Vero C1008
Method in brief: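 Vero E6 cells in DMEM, infected with DENV2 strain 16681 at MOI 0.01 and treated with compound (0, 0.1, 1, 10 μM; single 10 μM for screening). After 96 h, immunofluorescence with anti-NS4B antibody and DAPI nuclear counterstain. Infectivity = NS4B-positive cells / DAPI-stained cells. Inhibitory rate = (1 − NS4B-positive % treated / NS4B-positive % mock-treated infected) × 100. IC50 derived from NS4B-positive percentages across concentrations.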

[3] = system: dengue virus type 2; assay: Antiviral activity against DENV2 16681 infected in African green monkey Vero E6 cells assessed as inhibitory rate of NS4B positive cells at 1 uM measured after 96 hrs incubation by DAPI staining based immunofluorescence method; assay type: functional; details: Dengue virus, 16681, Vero C1008, 96 h
Method in brief: (§1)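 Vero E6 cells in DMEM infected with DENV2 strain 16681 at MOI 0.01, treated at once with compound (0, 0.1, 1, 10 μM), 96 h. Immunofluorescence with anti-NS4B antibody and DAPI counterstain. Infectivity taken as NS4B-positive cells over DAPI-stained total cells. Inhibitory rate = (1 − NS4B-positive % treated infected / NS4B-positive % mock-treated infected) × 100.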

[4] = system: dengue virus type 2; assay: Antiviral activity against DENV2 16681 infected in African green monkey Vero E6 cells assessed as reduction in virus induced cytopathic effect measured after 96 hrs by reverse phase contrast microscopy; assay type: functional, organism-based; details: Vero C1008
Method in brief: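 Vero E6 cells in DMEM infected with DENV2 16681 at MOI 0.01, compound added immediately (screen at 10 μM, then 0, 0.1, 1, 10 μM). Photographed 96 h post infection by phase-contrast microscopy. CPE reduction scored qualitatively (−, +, ++, +++).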

[5] = system: dengue virus type 2; assay: Antiviral activity against DENV2 16681 infected in human A549 cells assessed as inhibitory rate of NS4B positive cells at 0.1 to 10 uM measured after 120 hrs post infection by DAPI staining based immunofluorescence method; assay type: functional, organism-based
[6] = system: Vero C1008; assay: Cytotoxicity against African green monkey Vero E6 cells assessed as reduction in survival rate measured after 48 hrs by MTT assay; assay type: cell-based; details: chlorocebus sabaeus, vero c1008, 48 h
Method in brief: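 MTT viability test on Vero E6 cells in DMEM over a range of compound concentrations. CC50 calculated from survival of treated cells relative to mock cells.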

[7] = system: dengue virus type 2; assay: Antiviral activity against DENV2 16681 infected in human A549 cells assessed as reduction in virus induced cytopathic effect at 0.1 to 10 uM measured after 120 hrs post infection by light microscopy; assay type: functional, organism-based
[8] = Therapeutic index, ratio of CC50 for African green monkey Vero E6 cells to IC50 for DENV2 16681 infected in African green monkey Vero E6 cells; assay type: toxicity, Vero C1008; details: read-out: Ratio CC50/IC50
Method in brief: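 TI = CC50/IC50. CC50 comes from the Vero E6 MTT survival test. IC50 comes from the NS4B-positive cell fraction by immunofluorescence in DENV2 16681-infected Vero E6 cells (MOI 0.01, 96 h, 0–10 μM).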

[9] = system: dengue virus type 2; assay: Antiviral activity against DENV2 16681 infected in African green monkey Vero E6 cells assessed as inhibitory rate of NS4B positive cells at 10 uM measured after 96 hrs incubation by DAPI staining based immunofluorescence method; assay type: functional; details: Dengue virus, 16681, Vero C1008, 96 h; method in brief: as §1

SMILES	inhibition [1]	IC50 [2]	inhibition [2]	inhibition at 1 µM [3]	inhibition [4]	inhibition [5]	CC50 [6]	inhibition [7]	selectivity ratio [8]	inhibition at 10 µM [9]
CC[C@H](C)[C@H](NC(=O)[C@H]1O[C@@H](O[C@H]2[C@@H](O[C@H]3CC[C@]4(C)[C@H]5C(=O)C=C6[C@@H]7C[C@@](C)(C(=O)N[C@H](C(=O)O)[C@@H](C)CC)CC[C@]7(C)CC[C@@]6(C)[C@]5(C)CC[C@H]4C3(C)C)O[C@H](C(=O)N[C@H](C(=O)O)[C@@H](C)CC)[C@@H](O)[C@@H]2O)[C@H](O)[C@@H](O)[C@@H]1O)C(=O)O	Active	1.3 µM	Dose-dependent effect	20.2%	Dose-dependent effect	Active	> 100 µM	Active	> 76.3	95.7%
CC1(C)[C@@H](O[C@H]2O[C@H](C(=O)O)[C@@H](O)[C@H](O)[C@H]2O[C@@H]2O[C@H](C(=O)O)[C@@H](O)[C@H](O)[C@H]2O)CC[C@]2(C)[C@H]3C(=O)C=C4[C@@H]5C[C@@](C)(C(=O)O)CC[C@]5(C)CC[C@@]4(C)[C@]3(C)CC[C@@H]12 [GLYCYRRHIZIN]	Active	8.1 µM	Dose-dependent effect	–	Dose-dependent effect	–	> 100 µM	–	> 12.3	70.5%
